Laboratory results: ChEMBL document CHEMBL4118063, “Design, synthesis and evaluation of aromatic heterocyclic derivatives as potent antifungal agents” (Eur J Med Chem, 2017)
Converted amounts (≈) assume the structure as drawn.

Columns and labels:
Candida albicans [1] = experiment: Antifungal activity against Candida albicans CPCC 400523 by broth microdilution method; assay type: functional
In short: (§1)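 Serial twofold-style dilution in growth medium per NCCLS broth microdilution guidelines. Compounds dissolved in DMSO before dilution. Fluconazole and itraconazole served as positive controls. MIC was read as the lowest concentration that prevents visible fungal growth.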

Candida tropicalis = experiment: Antifungal activity against Candida tropicalis cgmcc 2.3739 by broth microdilution method; assay type: functional; in short: as §1
Aspergillus fumigatus = experiment: Antifungal activity against Aspergillus fumigatus GIM 3.524 by broth microdilution method; assay type: functional; in short: as §1
Candida albicans [2] = experiment: Antifungal activity against Candida albicans ATCC SC5314 by broth microdilution method; assay type: functional; in short: as §1
Cryptococcus neoformans = experiment: Antifungal activity against Cryptococcus neoformans cgmcc 2.3161 by broth microdilution method; assay type: functional; in short: as §1
[3] = Metabolic stability in human plasma assessed as parent compound remaining at 120 mins; assay type: ADME, cell-free; conditions: read-out: Stability
[4] = Metabolic stability in human plasma assessed as parent compound remaining at 60 mins; assay type: ADME, cell-free; conditions: read-out: Stability
Candida albicans [5] = experiment: Antifungal activity against fluconazole-resistant Candida albicans strain 103 by broth microdilution method; assay type: functional
In short: (§2)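 Broth serial dilution in 96-well plates per NCCLS guidelines; compounds dissolved in DMSO and serially diluted into growth medium; MIC taken as lowest concentration inhibiting visible fungal growth. Fluconazole-resistant clinical C. albicans isolates 100 and 103; fluconazole and itraconazole as positive controls.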

Candida albicans [6] = experiment: Antifungal activity against fluconazole-resistant Candida albicans strain 100 by broth microdilution method; assay type: functional; in short: as §2

Compound	MIC (Candida albicans [1]) [µg/mL]	MIC (Candida tropicalis) [µg/mL]	MIC (Aspergillus fumigatus) [µg/mL]	MIC (Candida albicans [2]) [µg/mL]	MIC (Cryptococcus neoformans) [µg/mL]	remaining at 2 h [3] [%]	remaining at 1 h [4] [%]	MIC (Candida albicans [5]) [µg/mL]	MIC (Candida albicans [6]) [µg/mL]
CC(C)COC(=O)[C@H](Cn1ccnc1)NC(=O)c1cnc(-c2ccccc2)nc1	0.5 (≈ 1.27 µM)	0.125 (≈ 0.318 µM)	> 16	0.25 (≈ 0.635 µM)	2 (≈ 5.08 µM)				
CC(C)OC(=O)[C@H](Cn1ccnc1)NC(=O)c1nc(-c2ccccc2)cs1	> 16	0.0625 (≈ 0.163 µM)	> 16	> 16	2 (≈ 5.2 µM)				
CC(C)OC(=O)[C@H](Cn1ccnc1)NC(=O)c1cc(-c2ccccc2)on1	0.5 (≈ 1.36 µM)	0.0625 (≈ 0.17 µM)	4 (≈ 10.9 µM)	0.25 (≈ 0.679 µM)	0.5 (≈ 1.36 µM)				
CC(C)COC(=O)[C@H](Cn1ccnc1)NC(=O)c1cc(-c2ccccc2)on1	1 (≈ 2.61 µM)	0.0312 (≈ 0.0817 µM)	4 (≈ 10.5 µM)	0.0625 (≈ 0.163 µM)	0.25 (≈ 0.654 µM)				
CC(C)OC(=O)[C@H](Cn1ccnc1)NC(=O)c1cc(-c2ccc(F)cc2)on1	2 (≈ 5.18 µM)	0.0312 (≈ 0.0809 µM)	8 (≈ 20.7 µM)	1 (≈ 2.59 µM)	2 (≈ 5.18 µM)				
Cc1ccc(-c2cc(C(=O)N[C@@H](Cn3ccnc3)C(=O)OCC(C)C)no2)cc1	0.5 (≈ 1.26 µM)	0.0312 (≈ 0.0788 µM)	8 (≈ 20.2 µM)	0.125 (≈ 0.315 µM)	0.5 (≈ 1.26 µM)				
CC(C)OC(=O)[C@H](Cn1ccnc1)NC(=O)c1ccc(-c2ccccc2)nc1	4 (≈ 10.6 µM)	1 (≈ 2.64 µM)	> 16	2 (≈ 5.28 µM)	16 (≈ 42.3 µM)				
CC(C)OC(=O)[C@H](Cn1ccnc1)NC(=O)c1ccc(-c2ccccc2F)cc1	0.25 (≈ 0.632 µM)	0.0625 (≈ 0.158 µM)	> 16	0.0625 (≈ 0.158 µM)	1 (≈ 2.53 µM)				
CC(C)COC(=O)[C@H](Cn1ccnc1)NC(=O)c1ccc(-c2ccccc2)s1	4 (≈ 10.1 µM)	0.125 (≈ 0.314 µM)	> 16	2 (≈ 5.03 µM)	> 16				
Cc1nc(-c2ccccc2)sc1C(=O)N[C@@H](Cn1ccnc1)C(=O)OC(C)C	2 (≈ 5.02 µM)	0.25 (≈ 0.627 µM)	> 16	2 (≈ 5.02 µM)	16 (≈ 40.2 µM)				
CC(C)COC(=O)[C@H](Cn1ccnc1)NC(=O)c1cc(-c2ccc(Br)cc2)on1	0.125 (≈ 0.271 µM)	0.0312 (≈ 0.0677 µM)	> 16	0.0312 (≈ 0.0677 µM)	2 (≈ 4.34 µM)				
CC(C)COC(=O)[C@H](Cn1ccnc1)NC(=O)c1coc(-c2ccccc2)n1	> 16	4 (≈ 10.5 µM)	> 16	> 16	> 16				
CC(C)OC(=O)[C@H](Cn1ccnc1)NC(=O)c1csc(-c2ccccc2)n1	> 16	> 16	> 16	> 16	> 16				
CC(C)OC(=O)[C@H](Cn1ccnc1)NC(=O)c1coc(-c2ccccc2)n1	> 16	8 (≈ 21.7 µM)	> 16	> 16	> 16				
CC(C)COC(=O)[C@H](Cn1ccnc1)NC(=O)c1cc(-c2ccc(F)cc2)on1	2 (≈ 4.99 µM)	0.0312 (≈ 0.078 µM)	8 (≈ 20 µM)	0.5 (≈ 1.25 µM)	0.5 (≈ 1.25 µM)				
CC(C)COC(=O)[C@H](Cn1ccnc1)NC(=O)c1ccc(-c2ccccc2)o1	> 16	4 (≈ 10.5 µM)	> 16	> 16	> 16				
Cc1cc(C(=O)N[C@@H](Cn2ccnc2)C(=O)OCC(C)C)nn1-c1ccccc1	> 16	4 (≈ 10.1 µM)	> 16	> 16	> 16				
CC(C)COC(=O)[C@H](Cn1ccnc1)NC(=O)c1csc(-c2ccccc2)n1	> 16	> 16	> 16	> 16	> 16				
Cc1cc(C(=O)N[C@@H](Cn2ccnc2)C(=O)OC(C)C)nn1-c1ccccc1	> 16	4 (≈ 10.5 µM)	> 16	> 16	> 16				
CC(C)COC(=O)[C@H](Cn1ccnc1)NC(=O)c1cc(-c2ccccc2F)on1	0.125 (≈ 0.312 µM)	0.0312 (≈ 0.078 µM)	4 (≈ 9.99 µM)	0.0312 (≈ 0.078 µM)	0.25 (≈ 0.624 µM)	61.4	74.6	0.5 (≈ 1.25 µM)	0.125 (≈ 0.312 µM)
CC(C)OC(=O)[C@H](Cn1ccnc1)NC(=O)c1cc(-c2ccc(Br)cc2)on1	0.25 (≈ 0.559 µM)	0.0312 (≈ 0.0699 µM)	> 16	0.0625 (≈ 0.14 µM)	2 (≈ 4.47 µM)				
CCC(C)n1ncn(-c2ccc(N3CCN(c4ccc(OCC5COC(Cn6cncn6)(c6ccc(Cl)cc6Cl)O5)cc4)CC3)cc2)c1=O (centres undefined) [ITRACONAZOLE]	0.125 (≈ 0.177 µM)	0.0312 (≈ 0.0443 µM)	1 (≈ 1.42 µM)	0.0312 (≈ 0.0443 µM)	1 (≈ 1.42 µM)				
Cc1nc(-c2ccccc2)sc1C(=O)N[C@@H](Cn1ccnc1)C(=O)OCC(C)C	1 (≈ 2.42 µM)	0.125 (≈ 0.303 µM)	> 16	0.25 (≈ 0.606 µM)	8 (≈ 19.4 µM)				
CC(C)OC(=O)[C@H](Cn1ccnc1)NC(=O)c1cnc(-c2ccccc2)nc1	1 (≈ 2.64 µM)	0.0625 (≈ 0.165 µM)	> 16	0.25 (≈ 0.659 µM)	8 (≈ 21.1 µM)				
CC(C)OC(=O)[C@H](Cn1ccnc1)NC(=O)c1ccc(-c2ccccc2)o1	> 16	8 (≈ 21.8 µM)	> 16	> 16	> 16				
CC(C)OC(=O)[C@H](Cn1ccnc1)NC(=O)c1ccc(-c2ccccc2)s1	8 (≈ 20.9 µM)	1 (≈ 2.61 µM)	> 16	8 (≈ 20.9 µM)	16 (≈ 41.7 µM)				
CC(C)COC(=O)[C@H](Cn1ccnc1)NC(=O)c1nc(-c2ccccc2)cs1	> 16	0.125 (≈ 0.314 µM)	> 16	> 16	2 (≈ 5.02 µM)				
Cc1ccc(-c2cc(C(=O)N[C@@H](Cn3ccnc3)C(=O)OC(C)C)no2)cc1	0.5 (≈ 1.31 µM)	0.0312 (≈ 0.0817 µM)	8 (≈ 20.9 µM)	0.25 (≈ 0.654 µM)	2 (≈ 5.23 µM)				
